Measured values taken from ChEMBL document CHEMBL1148598, “Rational design and enantioselective synthesis of (1R,4S,5R,6S)-3-azabicyclo[3.3.0]octane-4,6-dicarboxylic acid - a novel inhibitor at human glutamate transporter subtypes 1, 2, and 3” (J Med Chem, 2006).

What was measured:
[1] = target: T1, Excitatory amino acid transporter 3 (Homo sapiens, UniProt P43005); test: Activity against human EAAT3 transfected in HEK293 cells; type: cell-based
T1 sequence (P43005 whole entry): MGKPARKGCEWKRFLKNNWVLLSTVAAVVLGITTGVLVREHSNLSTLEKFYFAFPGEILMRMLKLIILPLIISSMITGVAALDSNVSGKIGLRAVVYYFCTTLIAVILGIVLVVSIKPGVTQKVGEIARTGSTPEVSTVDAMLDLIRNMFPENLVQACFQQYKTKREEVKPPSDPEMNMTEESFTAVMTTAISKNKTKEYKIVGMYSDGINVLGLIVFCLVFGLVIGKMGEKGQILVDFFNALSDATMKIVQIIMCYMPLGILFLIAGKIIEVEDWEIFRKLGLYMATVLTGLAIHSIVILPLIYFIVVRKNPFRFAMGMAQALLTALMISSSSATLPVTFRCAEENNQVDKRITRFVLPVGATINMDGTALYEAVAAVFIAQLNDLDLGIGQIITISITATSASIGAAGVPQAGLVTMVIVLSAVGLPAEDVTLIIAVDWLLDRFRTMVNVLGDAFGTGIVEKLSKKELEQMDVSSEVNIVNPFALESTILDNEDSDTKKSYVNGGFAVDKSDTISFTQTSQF
Summary of the method: (§1)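 HEK293 lines stably expressing the human transporter were grown on poly-D-lysine plates in DMEM with 10% dialyzed FBS, pen/strep and 1 mg/mL G-418. After 16-24 h, cells were put in Krebs buffer (pH 7.4) containing inhibitor and loaded with FMP dye for 30 min at 37 °C. Plates were read at 30 °C (ex 530/em 560 nm) up to 1 min after adding 30 µM Glu. Runs were in triplicate, ≥3 times. IC50 was converted to Ki by Cheng-Prusoff.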

[2] = target: Excitatory amino acid transporter 2 (Homo sapiens, UniProt P43004); test: Activity against human EAAT2 transfected in HEK293 cells; type: cell-based; summary of the method: as §1
Excitatory amino acid transporter 2, sequence (P43004 whole entry): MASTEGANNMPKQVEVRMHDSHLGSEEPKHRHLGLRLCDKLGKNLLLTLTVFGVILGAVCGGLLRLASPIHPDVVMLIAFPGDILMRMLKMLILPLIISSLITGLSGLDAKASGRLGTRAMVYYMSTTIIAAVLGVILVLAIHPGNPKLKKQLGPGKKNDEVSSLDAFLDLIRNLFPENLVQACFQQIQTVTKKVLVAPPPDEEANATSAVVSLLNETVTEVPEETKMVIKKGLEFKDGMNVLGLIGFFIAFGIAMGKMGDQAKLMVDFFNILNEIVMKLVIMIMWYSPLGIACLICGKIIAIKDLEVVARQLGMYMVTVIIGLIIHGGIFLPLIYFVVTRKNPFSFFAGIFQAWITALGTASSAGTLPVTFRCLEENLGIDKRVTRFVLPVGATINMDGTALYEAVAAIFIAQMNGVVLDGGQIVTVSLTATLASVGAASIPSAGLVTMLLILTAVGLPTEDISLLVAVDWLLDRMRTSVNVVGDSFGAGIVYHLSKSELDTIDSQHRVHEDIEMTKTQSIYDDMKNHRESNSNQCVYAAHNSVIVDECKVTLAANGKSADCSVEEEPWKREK

[3] = target: Excitatory amino acid transporter 1 (Homo sapiens, UniProt P43003); test: Activity against human EAAT1 transfected in HEK293 cells; type: cell-based; summary of the method: as §1
Excitatory amino acid transporter 1, sequence (P43003 whole entry): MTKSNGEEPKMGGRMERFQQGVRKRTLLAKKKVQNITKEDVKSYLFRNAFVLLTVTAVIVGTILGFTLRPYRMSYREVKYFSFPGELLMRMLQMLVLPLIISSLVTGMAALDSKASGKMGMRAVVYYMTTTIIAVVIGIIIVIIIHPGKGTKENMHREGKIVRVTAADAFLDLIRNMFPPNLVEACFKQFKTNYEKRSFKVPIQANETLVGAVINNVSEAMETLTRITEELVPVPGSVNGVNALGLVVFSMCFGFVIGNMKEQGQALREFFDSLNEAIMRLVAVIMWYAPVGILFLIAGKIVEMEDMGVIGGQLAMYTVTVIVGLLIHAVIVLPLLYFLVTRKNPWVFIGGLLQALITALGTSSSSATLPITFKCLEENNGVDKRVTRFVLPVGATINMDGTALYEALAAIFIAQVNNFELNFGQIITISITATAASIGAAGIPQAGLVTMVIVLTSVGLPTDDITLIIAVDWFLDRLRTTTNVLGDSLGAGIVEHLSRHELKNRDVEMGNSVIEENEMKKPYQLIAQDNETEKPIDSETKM

[4] = target: Metabotropic glutamate receptor 1 (Homo sapiens, UniProt Q13255); test: Activity against mGluR1
Metabotropic glutamate receptor 1, sequence (Q13255 whole entry): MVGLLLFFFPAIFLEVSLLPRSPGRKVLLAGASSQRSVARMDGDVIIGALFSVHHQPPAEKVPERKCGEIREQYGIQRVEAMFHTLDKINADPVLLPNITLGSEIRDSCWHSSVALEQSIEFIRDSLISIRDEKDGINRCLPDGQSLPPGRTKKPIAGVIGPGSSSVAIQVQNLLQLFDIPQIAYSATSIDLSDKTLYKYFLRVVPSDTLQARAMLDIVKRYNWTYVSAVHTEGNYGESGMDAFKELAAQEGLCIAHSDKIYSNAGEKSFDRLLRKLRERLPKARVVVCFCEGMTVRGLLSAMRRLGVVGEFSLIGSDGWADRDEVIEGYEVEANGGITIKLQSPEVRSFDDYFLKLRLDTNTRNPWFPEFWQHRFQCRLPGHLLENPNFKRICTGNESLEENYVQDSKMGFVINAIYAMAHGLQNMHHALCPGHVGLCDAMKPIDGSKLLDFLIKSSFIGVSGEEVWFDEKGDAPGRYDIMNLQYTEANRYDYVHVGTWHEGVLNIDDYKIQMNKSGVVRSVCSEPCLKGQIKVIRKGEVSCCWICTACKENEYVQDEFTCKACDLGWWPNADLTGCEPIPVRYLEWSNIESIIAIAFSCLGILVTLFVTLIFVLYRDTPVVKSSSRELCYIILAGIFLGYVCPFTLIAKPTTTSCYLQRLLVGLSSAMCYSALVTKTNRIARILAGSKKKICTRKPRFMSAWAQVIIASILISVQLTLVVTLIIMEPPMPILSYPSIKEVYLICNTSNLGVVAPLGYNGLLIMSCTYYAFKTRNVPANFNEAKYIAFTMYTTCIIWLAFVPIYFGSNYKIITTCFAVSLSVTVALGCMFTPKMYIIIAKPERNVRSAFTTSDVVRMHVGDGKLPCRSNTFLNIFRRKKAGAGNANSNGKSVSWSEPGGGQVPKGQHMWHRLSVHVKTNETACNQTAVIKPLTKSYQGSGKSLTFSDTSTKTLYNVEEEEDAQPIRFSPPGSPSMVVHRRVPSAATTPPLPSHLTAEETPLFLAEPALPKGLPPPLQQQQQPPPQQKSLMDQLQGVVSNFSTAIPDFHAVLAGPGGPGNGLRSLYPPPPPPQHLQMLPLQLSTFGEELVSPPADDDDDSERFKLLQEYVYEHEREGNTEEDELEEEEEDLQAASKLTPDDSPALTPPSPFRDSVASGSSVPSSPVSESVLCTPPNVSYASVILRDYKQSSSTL

Glutamate NMDA receptor = test: Displacement of [3H]CGP-39653 from NMDA preferring iGlu receptor in rat brain; type: tissue-based
[5] = target: Glutamate receptor ionotropic, kainate; test: Displacement of [3H]KAIN from kainate receptor in rat brain; type: tissue-based
Summary of the method: (§2)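 Radioligand binding used rat brain membranes prepared by the Ransom and Stec method. Ligands were 5 nM [³H]AMPA for AMPA sites, 5 nM [³H]KAIN for kainate sites and 2 nM [³H]CGP 39653 for NMDA sites, and the value is reported as IC50.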

[6] = target: Metabotropic glutamate receptor 2 (Homo sapiens, UniProt Q14416); test: Activity against mGluR2
Metabotropic glutamate receptor 2, sequence (Q14416 whole entry): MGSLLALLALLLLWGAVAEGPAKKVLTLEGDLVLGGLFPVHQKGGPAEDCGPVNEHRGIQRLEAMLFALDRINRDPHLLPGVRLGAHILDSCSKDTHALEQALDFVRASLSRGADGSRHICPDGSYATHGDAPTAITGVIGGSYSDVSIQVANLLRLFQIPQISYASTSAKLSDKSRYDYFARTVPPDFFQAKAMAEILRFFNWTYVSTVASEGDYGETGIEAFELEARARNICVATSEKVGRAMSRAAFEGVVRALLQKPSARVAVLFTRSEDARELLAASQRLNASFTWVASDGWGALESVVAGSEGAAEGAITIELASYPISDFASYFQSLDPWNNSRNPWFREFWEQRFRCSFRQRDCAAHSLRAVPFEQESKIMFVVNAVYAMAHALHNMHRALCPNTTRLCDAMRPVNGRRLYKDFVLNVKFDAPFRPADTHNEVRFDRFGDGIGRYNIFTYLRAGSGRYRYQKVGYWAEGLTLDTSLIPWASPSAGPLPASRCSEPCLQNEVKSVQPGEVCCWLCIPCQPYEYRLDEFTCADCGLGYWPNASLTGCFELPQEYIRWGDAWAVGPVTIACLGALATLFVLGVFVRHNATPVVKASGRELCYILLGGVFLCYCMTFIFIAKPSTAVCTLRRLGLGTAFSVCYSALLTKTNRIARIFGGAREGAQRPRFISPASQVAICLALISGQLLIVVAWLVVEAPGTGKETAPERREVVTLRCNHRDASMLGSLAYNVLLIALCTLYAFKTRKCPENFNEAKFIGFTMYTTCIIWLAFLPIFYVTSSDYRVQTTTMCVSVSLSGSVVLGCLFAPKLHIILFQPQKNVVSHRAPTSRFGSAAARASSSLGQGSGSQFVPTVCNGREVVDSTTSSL

[7] = target: Glutamate receptor ionotropic, AMPA (Rattus norvegicus, UniProt P19490+P19491+P19492+P19493); test: Displacement of [3H]AMPA from AMPA receptor in rat brain; type: tissue-based; summary of the method: as §2

Structure (SMILES)	Ki [1] [µM]	Ki [2] [µM]	Ki [3] [µM]	EC50 [4] [µM]	Ki (Glutamate NMDA receptor) [µM]	IC50 [5] [µM]	EC50 [6] [µM]	IC50 [7] [µM]
O=C(O)[C@H]1CC2CC1[C@@H](C(=O)O)N2 (stereo partly specified)	> 400	> 400	> 400	–	–	–	–	–
O=C(O)[C@H]1CC[C@H]2CN[C@H](C(=O)O)[C@H]21	46	52	127	> 1000	2.9	14	1000	> 100
